Experimental findings from ChEMBL document CHEMBL1136992, “Further studies at neuropeptide s position 5: discovery of novel neuropeptide S receptor antagonists” (J Med Chem, 2009) are described below.

Activity calls are given as the source filed them. The rule behind the calls is not given here. Square brackets hold non-standard residues; d marks the D form. Peptide text beside a SMILES is read from it. * marks the point of attachment. d(tBuAla) = CC(C)(C)C[C@@H](N)C(=O)O; d(aThr) = C[C@@H](O)[C@@H](N)C(=O)O; dCha = N[C@H](CC1CCCCC1)C(=O)O; dChg = N[C@@H](C(=O)O)C1CCCCC1; dPen = CC(C)(S)[C@@H](N)C(=O)O; dPhg = N[C@@H](C(=O)O)c1ccccc1; dNva = CCC[C@@H](N)C(=O)O; tBu = CC(C)(C)*

The first experiment addresses T1, Neuropeptide S receptor (Mus musculus, UniProt Q8BZP8).
T1 sequence (Q8BZP8 whole entry): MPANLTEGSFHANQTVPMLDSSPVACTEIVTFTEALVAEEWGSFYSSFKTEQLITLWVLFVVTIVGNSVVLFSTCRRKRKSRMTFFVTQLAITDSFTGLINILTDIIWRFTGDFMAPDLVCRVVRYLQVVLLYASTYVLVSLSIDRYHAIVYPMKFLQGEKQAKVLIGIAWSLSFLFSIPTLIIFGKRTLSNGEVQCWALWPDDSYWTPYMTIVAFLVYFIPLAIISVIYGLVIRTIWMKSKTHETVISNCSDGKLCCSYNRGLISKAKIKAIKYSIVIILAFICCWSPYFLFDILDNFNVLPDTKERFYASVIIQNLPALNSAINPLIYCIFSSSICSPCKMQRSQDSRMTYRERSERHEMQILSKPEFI
The experiment in a line: Agonist activity at mouse NPSR expressed in HEK293 cells by calcium mobilization assay.
Details: not given
The format is functional, cell-based. In short, it runs like this: (§1)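 HEK293 cells stably expressing mouse NPSR; intracellular calcium mobilization measured after peptide addition, concentration-response curves giving pEC50 and Emax as % over basal. Mean of at least four separate experiments performed in duplicate.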
For the compound `CSCC[C@H](NC(=O)CNC(=O)[C@@H](NC(=O)CNC(=O)[C@@H](NC(=O)[C@@H](CC(C)(C)C)NC(=O)[C@H](CC(N)=O)NC(=O)[C@H](CCCN=C(N)N)NC(=O)[C@H](Cc1ccccc1)NC(=O)[C@@H](N)CO)C(C)C)[C@@H](C)O)C(=O)N[C@@H](CCCCN)C(=O)N[C@@H](CCCCN)C(=O)N[C@H](C(=O)N[C@@H](CO)C(=O)N[C@@H](Cc1ccccc1)C(=O)N[C@@H](CCC(N)=O)C(=O)N[C@@H](CCCN=C(N)N)C(=O)N[C@@H](C)C(=O)N[C@@H](CCCCN)C(=O)O)[C@@H](C)O` (H-SFRN[d(tBuAla)]VGTGMKKTSFQRAK-OH), the EC50 was 1660 nM. As to `CCC[C@@H](NC(=O)[C@H](CC(N)=O)NC(=O)[C@H](CCCN=C(N)N)NC(=O)[C@H](Cc1ccccc1)NC(=O)[C@@H](N)CO)C(=O)N[C@H](C(=O)NCC(=O)N[C@H](C(=O)NCC(=O)N[C@@H](CCSC)C(=O)N[C@@H](CCCCN)C(=O)N[C@@H](CCCCN)C(=O)N[C@H](C(=O)N[C@@H](CO)C(=O)N[C@@H](Cc1ccccc1)C(=O)N[C@@H](CCC(N)=O)C(=O)N[C@@H](CCCN=C(N)N)C(=O)N[C@@H](C)C(=O)N[C@@H](CCCCN)C(=O)O)[C@@H](C)O)[C@@H](C)O)C(C)C` (H-SFRN[dNva]VGTGMKKTSFQRAK-OH), the EC50 was 2690 nM.

As to “H-SFRNGVGTGMKKTSFQRAKS-OH [NEUROPEPTIDE S]”, the EC50 is 4.79 nM. The same measure, in the same setting: the result for `CSCC[C@H](NC(=O)CNC(=O)[C@@H](NC(=O)CNC(=O)[C@@H](NC(=O)[C@H](NC(=O)[C@H](CC(N)=O)NC(=O)[C@H](CCCN=C(N)N)NC(=O)[C@H](Cc1ccccc1)NC(=O)[C@@H](N)CO)c1ccccc1)C(C)C)[C@@H](C)O)C(=O)N[C@@H](CCCCN)C(=O)N[C@@H](CCCCN)C(=O)N[C@H](C(=O)N[C@@H](CO)C(=O)N[C@@H](Cc1ccccc1)C(=O)N[C@@H](CCC(N)=O)C(=O)N[C@@H](CCCN=C(N)N)C(=O)N[C@@H](C)C(=O)N[C@@H](CCCCN)C(=O)O)[C@@H](C)O` (H-SFRN[dPhg]VGTGMKKTSFQRAK-OH) reads 661 nM; that for `CSCC[C@H](NC(=O)CNC(=O)[C@@H](NC(=O)CNC(=O)[C@@H](NC(=O)[C@H](NC(=O)[C@H](CC(N)=O)NC(=O)[C@H](CCCNC(=N)N)NC(=O)[C@H](Cc1ccccc1)NC(=O)[C@@H](N)CO)[C@H](C)O)C(C)C)[C@@H](C)O)C(=O)N[C@@H](CCCCN)C(=O)N[C@@H](CCCCN)C(=O)N[C@H](C(=O)N[C@@H](CO)C(=O)N[C@@H](Cc1ccccc1)C(=O)N[C@@H](CCC(N)=O)C(=O)N[C@@H](CCCNC(=N)N)C(=O)N[C@@H](C)C(=O)N[C@@H](CCCCN)C(=O)O)[C@@H](C)O` (H-SFRN[dT]VGTGMKKTSFQRAK-OH), 794 nM.

A further experiment deals with T2, Neuropeptide S receptor (Mus musculus) (UniProt Q8BZP8).
T2 sequence (whole entry): T1 sequence (Q8BZP8 whole entry)
The experiment in a line: Antagonist activity at mouse NPSR expressed in HEK293 cells assessed as inhibition of NPS-induced response. The experiment is classed as functional, cell-based.
Details: not given
The procedure, abridged: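 HEK293 cells stably expressing mouse NPSR, calcium mobilization. Inhibition response curves to test peptides against 30 nM NPS, run at 37 °C with three up-and-down mixing cycles right after antagonist injection to aid diffusion. Mean of at least four separate experiments performed in duplicate.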
Consider `CSCC[C@H](NC(=O)CNC(=O)[C@@H](NC(=O)CNC(=O)[C@@H](NC(=O)[C@H](NC(=O)[C@H](CC(N)=O)NC(=O)[C@H](CCCNC(=N)N)NC(=O)[C@H](Cc1ccccc1)NC(=O)[C@@H](N)CO)C(C)C)C(C)C)[C@@H](C)O)C(=O)N[C@@H](CCCCN)C(=O)N[C@@H](CCCCN)C(=O)N[C@H](C(=O)N[C@@H](CO)C(=O)N[C@@H](Cc1ccccc1)C(=O)N[C@@H](CCC(N)=O)C(=O)N[C@@H](CCCNC(=N)N)C(=O)N[C@@H](C)C(=O)N[C@@H](CCCCN)C(=O)N[C@@H](CO)C(=O)O)[C@@H](C)O` (H-SFRN[dV]VGTGMKKTSFQRAKS-OH), for which the pKb came to 6.54.

On to `CSCC[C@H](NC(=O)CNC(=O)[C@@H](NC(=O)CNC(=O)[C@@H](NC(=O)[C@@H](CSC(C)(C)C)NC(=O)[C@H](CC(N)=O)NC(=O)[C@H](CCCNC(=N)N)NC(=O)[C@H](Cc1ccccc1)NC(=O)[C@@H](N)CO)C(C)C)[C@@H](C)O)C(=O)N[C@@H](CCCCN)C(=O)N[C@@H](CCCCN)C(=O)N[C@H](C(=O)N[C@@H](CO)C(=O)N[C@@H](Cc1ccccc1)C(=O)N[C@@H](CCC(N)=O)C(=O)N[C@@H](CCCNC(=N)N)C(=O)N[C@@H](C)C(=O)N[C@@H](CCCCN)C(=O)N[C@@H](CO)C(=O)O)[C@@H](C)O` (H-SFRN[dC](tBu)VGTGMKKTSFQRAKS-OH), for which the pKb turned out to be 6.5.

The target in another experiment is T2, Neuropeptide S receptor (Mus musculus). The experiment can be described thus: Agonist activity at mouse NPSR expressed in HEK293 cells up to 10 uM by calcium mobilization assay. The format is functional, cell-based.
Details: not given
The procedure, abridged:
as §1
With `CSCC[C@H](NC(=O)CNC(=O)[C@@H](NC(=O)CNC(=O)[C@@H](NC(=O)[C@H](NC(=O)[C@H](CC(N)=O)NC(=O)[C@H](CCCNC(=N)N)NC(=O)[C@H](Cc1ccccc1)NC(=O)[C@@H](N)CO)C(C)(C)S)C(C)C)[C@@H](C)O)C(=O)N[C@@H](CCCCN)C(=O)N[C@@H](CCCCN)C(=O)N[C@H](C(=O)N[C@@H](CO)C(=O)N[C@@H](Cc1ccccc1)C(=O)N[C@@H](CCC(N)=O)C(=O)N[C@@H](CCCNC(=N)N)C(=O)N[C@@H](C)C(=O)N[C@@H](CCCCN)C(=O)O)[C@@H](C)O` (H-SFRN[dPen]VGTGMKKTSFQRAK-OH), the Emax entry was “inactive”. Same read-out and setting: the result for `CSCC[C@H](NC(=O)CNC(=O)[C@@H](NC(=O)CNC(=O)[C@@H](NC(=O)[C@H](NC(=O)[C@H](CC(N)=O)NC(=O)[C@H](CCCNC(=N)N)NC(=O)[C@H](Cc1ccccc1)NC(=O)[C@@H](N)CO)C(C)C)C(C)C)[C@@H](C)O)C(=O)N[C@@H](CCCCN)C(=O)N[C@@H](CCCCN)C(=O)N[C@H](C(=O)N[C@@H](CO)C(=O)N[C@@H](Cc1ccccc1)C(=O)N[C@@H](CCC(N)=O)C(=O)N[C@@H](CCCNC(=N)N)C(=O)N[C@@H](C)C(=O)N[C@@H](CCCCN)C(=O)N[C@@H](CO)C(=O)O)[C@@H](C)O` (H-SFRN[dV]VGTGMKKTSFQRAKS-OH) reads “inactive”; that for `CSCC[C@H](NC(=O)CNC(=O)[C@@H](NC(=O)CNC(=O)[C@@H](NC(=O)[C@@H](CC1CCCCC1)NC(=O)[C@H](CC(N)=O)NC(=O)[C@H](CCCNC(=N)N)NC(=O)[C@H](Cc1ccccc1)NC(=O)[C@@H](N)CO)C(C)C)[C@@H](C)O)C(=O)N[C@@H](CCCCN)C(=O)N[C@@H](CCCCN)C(=O)N[C@H](C(=O)N[C@@H](CO)C(=O)N[C@@H](Cc1ccccc1)C(=O)N[C@@H](CCC(N)=O)C(=O)N[C@@H](CCCNC(=N)N)C(=O)N[C@@H](C)C(=O)N[C@@H](CCCCN)C(=O)O)[C@@H](C)O` (H-SFRN[dCha]VGTGMKKTSFQRAK-OH), “inactive”. On the same count and under the same terms, the result for `CSCC[C@H](NC(=O)CNC(=O)[C@@H](NC(=O)CNC(=O)[C@@H](NC(=O)[C@H](NC(=O)[C@H](CC(N)=O)NC(=O)[C@H](CCCNC(=N)N)NC(=O)[C@H](Cc1ccccc1)NC(=O)[C@@H](N)CO)[C@@H](C)O)C(C)C)[C@@H](C)O)C(=O)N[C@@H](CCCCN)C(=O)N[C@@H](CCCCN)C(=O)N[C@H](C(=O)N[C@@H](CO)C(=O)N[C@@H](Cc1ccccc1)C(=O)N[C@@H](CCC(N)=O)C(=O)N[C@@H](CCCNC(=N)N)C(=O)N[C@@H](C)C(=O)N[C@@H](CCCCN)C(=O)O)[C@@H](C)O` (H-SFRN[d(aThr)]VGTGMKKTSFQRAK-OH) reads “inactive”. With `CC[C@@H](C)[C@@H](NC(=O)[C@H](CC(N)=O)NC(=O)[C@H](CCCNC(=N)N)NC(=O)[C@H](Cc1ccccc1)NC(=O)[C@@H](N)CO)C(=O)N[C@H](C(=O)NCC(=O)N[C@H](C(=O)NCC(=O)N[C@@H](CCSC)C(=O)N[C@@H](CCCCN)C(=O)N[C@@H](CCCCN)C(=O)N[C@H](C(=O)N[C@@H](CO)C(=O)N[C@@H](Cc1ccccc1)C(=O)N[C@@H](CCC(N)=O)C(=O)N[C@@H](CCCNC(=N)N)C(=O)N[C@@H](C)C(=O)N[C@@H](CCCCN)C(=O)O)[C@@H](C)O)[C@@H](C)O)C(C)C` (H-SFRN[dI]VGTGMKKTSFQRAK-OH), the Emax result is “inactive”. Regarding `CSCC[C@H](NC(=O)CNC(=O)[C@@H](NC(=O)CNC(=O)[C@@H](NC(=O)[C@H](NC(=O)[C@H](CC(N)=O)NC(=O)[C@H](CCCNC(=N)N)NC(=O)[C@H](Cc1ccccc1)NC(=O)[C@@H](N)CO)C1CCCCC1)C(C)C)[C@@H](C)O)C(=O)N[C@@H](CCCCN)C(=O)N[C@@H](CCCCN)C(=O)N[C@H](C(=O)N[C@@H](CO)C(=O)N[C@@H](Cc1ccccc1)C(=O)N[C@@H](CCC(N)=O)C(=O)N[C@@H](CCCNC(=N)N)C(=O)N[C@@H](C)C(=O)N[C@@H](CCCCN)C(=O)O)[C@@H](C)O` (H-SFRN[dChg]VGTGMKKTSFQRAK-OH), the Emax result is “inactive”. In the case of `CC[C@H](C)C(NC(=O)[C@H](CC(N)=O)NC(=O)[C@H](CCCNC(=N)N)NC(=O)[C@H](Cc1ccccc1)NC(=O)[C@@H](N)CO)C(=O)N[C@H](C(=O)NCC(=O)N[C@H](C(=O)NCC(=O)N[C@@H](CCSC)C(=O)N[C@@H](CCCCN)C(=O)N[C@@H](CCCCN)C(=O)N[C@H](C(=O)N[C@@H](CO)C(=O)N[C@@H](Cc1ccccc1)C(=O)N[C@@H](CCC(N)=O)C(=O)N[C@@H](CCCNC(=N)N)C(=O)N[C@@H](C)C(=O)N[C@@H](CCCCN)C(=O)O)[C@@H](C)O)[C@@H](C)O)C(C)C` (single isomer, unassigned), the Emax result is “inactive”.

A further experiment addresses T3, Neuropeptide S receptor (Homo sapiens) (UniProt Q6W5P4).
T3 sequence (whole entry): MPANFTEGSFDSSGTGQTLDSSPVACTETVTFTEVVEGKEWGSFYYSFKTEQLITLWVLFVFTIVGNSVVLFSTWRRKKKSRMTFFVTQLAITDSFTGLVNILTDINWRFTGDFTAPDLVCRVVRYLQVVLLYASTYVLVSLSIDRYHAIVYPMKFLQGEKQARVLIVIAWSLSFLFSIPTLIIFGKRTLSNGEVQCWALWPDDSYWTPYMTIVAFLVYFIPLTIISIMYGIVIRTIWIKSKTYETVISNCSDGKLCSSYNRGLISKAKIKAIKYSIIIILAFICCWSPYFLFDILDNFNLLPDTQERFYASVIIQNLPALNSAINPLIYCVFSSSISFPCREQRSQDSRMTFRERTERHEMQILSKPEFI
As to conditions: HEK293.
For `O=C(NCc1ccc(F)cc1)N1CCN2C(=O)OC(c3ccccc3)(c3ccccc3)C2C1` (stereo not given), the pKb was determined as 7.5.
